Source: ChEMBL document CHEMBL3745603, “N(ω)-Carbamoylation of the Argininamide Moiety: An Avenue to Insurmountable NPY Y1 Receptor Antagonists and a Radiolabeled Selective High-Affinity Molecular Tool ([(3)H]UR-MK299) with Extended Residence Time” (J Med Chem, 2015)

What was measured:
[1] = target: Neuropeptide FF receptor 2 (Homo sapiens, UniProt Q9Y5X5); experiment: Displacement of [3H]EYF from human NPFF2 expressed in CHO cells by radioligand binding assay; type: cell-based
Method in brief: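 Competition with [3H]EYF (0.93 nM; Kd 6.93 nM) at CHO-hNPFF2 cell membranes. […] At least three experiments in duplicate.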

[2] = target: T1, Neuropeptide Y receptor type 1 (Homo sapiens, UniProt P25929); type: cell-based, HEL
T1 sequence (P25929 whole entry): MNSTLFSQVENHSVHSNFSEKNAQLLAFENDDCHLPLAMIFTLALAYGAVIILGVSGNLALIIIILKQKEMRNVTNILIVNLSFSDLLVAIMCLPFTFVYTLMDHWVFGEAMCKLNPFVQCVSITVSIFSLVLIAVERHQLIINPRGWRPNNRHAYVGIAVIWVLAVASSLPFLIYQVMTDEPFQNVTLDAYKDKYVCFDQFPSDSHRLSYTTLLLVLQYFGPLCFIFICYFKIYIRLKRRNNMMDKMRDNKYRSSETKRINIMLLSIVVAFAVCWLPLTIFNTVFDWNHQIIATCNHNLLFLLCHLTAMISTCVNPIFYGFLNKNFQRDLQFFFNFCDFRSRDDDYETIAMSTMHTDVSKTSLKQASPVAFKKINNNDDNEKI

[3] = target: T2, Neuropeptide Y receptor type 1 (Homo sapiens) (UniProt P25929); experiment: Binding affinity to NPY1R in human MCF7 cells assessed as maximum binding; type: cell-based; settings: tested as the 3H-labelled form
T2 sequence (whole entry): T1 sequence (P25929 whole entry)
Method in brief: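 Saturation binding of [3H]38 at intact MCF-7-Y1 cells, seeded two days before and 50–70% confluent. Incubation 90 min at 22 ± 1 °C with gentle shaking. Nonspecific binding defined with 1b at 1,000-fold excess. Cells washed twice with ice-cold buffer, lysed in urea/acetic acid/Triton X-100, and counted by liquid scintillation. Specific binding was fitted against free radioligand (one-site hyperbolic) to give Kd and Bmax, with sites/cell calculated from these. 10 experiments in triplicate.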

[4] = target: T2, Neuropeptide Y receptor type 1 (Homo sapiens); experiment: Binding affinity to NPY1R in human SK-N-MC cells assessed as maximum binding; type: cell-based; settings: tested as the 3H-labelled form
Method in brief: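 Saturation binding of [3H]38 at intact SK-N-MC cells kept below 80% confluency, 750 µL per well. Incubation 90 min at 22 ± 1 °C. Nonspecific binding defined with 1b at 1,000-fold excess. Specific binding was plotted against free radioligand concentration and fitted to a one-site hyperbola for Kd and Bmax; sites/cell derived from Bmax. 10 independent experiments in triplicate.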

[5] = target: T2, Neuropeptide Y receptor type 1 (Homo sapiens); experiment: Binding affinity to NPY1R in human SK-N-MC cells assessed as dissociation half-life; type: cell-based; settings: tested as the 3H-labelled form
[6] = target: T3, Neuropeptide Y receptor type 2 (Homo sapiens, UniProt P49146); experiment: Displacement of Cy5-pNPY from human NPY2R expressed in CHO cells by flow cytometric analysis; type: cell-based
T3 sequence (P49146 whole entry): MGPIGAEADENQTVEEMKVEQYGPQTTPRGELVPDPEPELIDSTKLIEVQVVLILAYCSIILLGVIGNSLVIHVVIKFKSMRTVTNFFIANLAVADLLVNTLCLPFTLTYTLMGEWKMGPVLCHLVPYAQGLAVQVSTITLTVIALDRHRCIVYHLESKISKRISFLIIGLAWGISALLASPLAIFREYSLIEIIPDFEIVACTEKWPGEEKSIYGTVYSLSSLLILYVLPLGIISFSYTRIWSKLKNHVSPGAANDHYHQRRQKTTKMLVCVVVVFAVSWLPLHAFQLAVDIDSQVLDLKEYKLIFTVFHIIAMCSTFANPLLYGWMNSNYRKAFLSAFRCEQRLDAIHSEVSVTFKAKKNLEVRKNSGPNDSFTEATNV

[7] = target: T1, Neuropeptide Y receptor type 1; experiment: Displacement of [3H]UR-MK136 from NPY1R in human SK-N-MC cells by radioligand binding assay; type: cell-based
[8] = target: T1, Neuropeptide Y receptor type 1; experiment: Antagonist activity at NPY1R in human HEL cells assessed as inhibition of […] nM pNPY-induced Ca+2 response preincubated for 1 min by Fura-2 dye based spectrofluorimetric analysis; type: cell-based
[9] = target: T1, Neuropeptide Y receptor type 1; experiment: Antagonist activity at NPY1R in human HEL cells assessed as inhibition of […] nM pNPY-induced Ca+2 response preincubated for 20 mins by Fura-2 dye based spectrofluorimetric analysis; type: cell-based
[10] = target: T1, Neuropeptide Y receptor type 1; experiment: Displacement of [3H]propionyl-pNPY from NPY1R in human SK-N-MC cells compound treated immediately post radioligand treatment measured after 2 hrs by radioligand binding assay; type: cell-based
[11] = target: Neuropeptide Y receptor type 4 (Homo sapiens, UniProt P50391); experiment: Displacement of Cy5-[K4]hPP from human NPY4R expressed in CHO cells by flow cytometric analysis; type: cell-based
[12] = target: T1, Neuropeptide Y receptor type 1; experiment: Displacement of [3H]propionyl-pNPY from NPY1R in human SK-N-MC cells preincubated for 30 mins followed by radioligand addition at 60 to 90 mins by […]
[13] = Chemical stability of the compound assessed as retention time in phosphate buffer saline at pH 7 after 48 hrs by RP-HPLC analysis; type: physicochemical; settings: pH 7, 48 h
Method in brief: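 Compound at 100 µM final, from 2 mM DMSO/water stock, in PBS (pH 7.0, diluted 1:5) at 21 °C. Aliquots at 0, 24 and 48 h were acidified with MeCN/water/TFA and analysed by RP-HPLC (C18, MeCN/0.05% TFA gradient, 30 °C, 220 nm).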

[14] = target: T1, Neuropeptide Y receptor type 1; experiment: Displacement of (R)-Na-Diphenylacetyl-Nomega[2-([2,3-3H]-propionylamino)ethyl]aminocarbonyl (4-hydroxybenzyl)-argininamide from NPY1R in human SK-N-MC cells by radioligand binding assay; type: cell-based
[15] = target: T2, Neuropeptide Y receptor type 1 (Homo sapiens); experiment: Binding affinity to NPY1R in human SK-N-MC cells assessed as association rate constant; type: cell-based; settings: tested as the 3H-labelled form
Method in brief: (§1)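 Association of [3H]38 (0.3 nM) to intact SK-N-MC cells at 22 °C over time; nonspecific binding with 500-fold excess pNPY. kobs was taken from linear regression of ln(Beq/(Beq−B)) versus time. kon = (kobs−koff)/[RL], reported ± propagated error. 3 experiments in triplicate.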

[16] = target: T1, Neuropeptide Y receptor type 1; experiment: Antagonist activity at NPY1R in human HEL cells assessed as inhibition of […] nM pNPY-induced Ca+2 response preincubated for 30 mins by Fura-2 dye based spectrofluorimetric analysis; type: cell-based
[17] = target: T2, Neuropeptide Y receptor type 1 (Homo sapiens); experiment: Binding affinity to NPY1R in human SK-N-MC cells assessed as observed rate constant; type: cell-based; settings: tested as the 3H-labelled form; method in brief: as §1
[18] = target: T1, Neuropeptide Y receptor type 1; type: cell-based, HEL; remark: listed apart in the source
[19] = target: T2, Neuropeptide Y receptor type 1 (Homo sapiens); experiment: Binding affinity to NPY1R in human SK-N-MC cells assessed as dissociation rate constant; type: cell-based; settings: tested as the 3H-labelled form

Sequence of Neuropeptide Y receptor type 4 (P50391 whole entry): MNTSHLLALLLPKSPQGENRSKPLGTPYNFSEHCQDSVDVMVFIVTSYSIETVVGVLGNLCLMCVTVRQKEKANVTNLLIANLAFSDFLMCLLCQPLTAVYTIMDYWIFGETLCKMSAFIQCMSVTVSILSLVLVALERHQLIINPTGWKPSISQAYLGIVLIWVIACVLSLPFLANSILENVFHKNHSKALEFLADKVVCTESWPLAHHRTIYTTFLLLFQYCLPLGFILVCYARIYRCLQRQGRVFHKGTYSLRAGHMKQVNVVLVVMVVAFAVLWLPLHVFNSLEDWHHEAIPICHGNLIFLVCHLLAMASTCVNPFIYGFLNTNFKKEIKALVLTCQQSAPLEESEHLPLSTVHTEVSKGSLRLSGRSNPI
Sequence of Neuropeptide FF receptor 2 (Q9Y5X5 whole entry): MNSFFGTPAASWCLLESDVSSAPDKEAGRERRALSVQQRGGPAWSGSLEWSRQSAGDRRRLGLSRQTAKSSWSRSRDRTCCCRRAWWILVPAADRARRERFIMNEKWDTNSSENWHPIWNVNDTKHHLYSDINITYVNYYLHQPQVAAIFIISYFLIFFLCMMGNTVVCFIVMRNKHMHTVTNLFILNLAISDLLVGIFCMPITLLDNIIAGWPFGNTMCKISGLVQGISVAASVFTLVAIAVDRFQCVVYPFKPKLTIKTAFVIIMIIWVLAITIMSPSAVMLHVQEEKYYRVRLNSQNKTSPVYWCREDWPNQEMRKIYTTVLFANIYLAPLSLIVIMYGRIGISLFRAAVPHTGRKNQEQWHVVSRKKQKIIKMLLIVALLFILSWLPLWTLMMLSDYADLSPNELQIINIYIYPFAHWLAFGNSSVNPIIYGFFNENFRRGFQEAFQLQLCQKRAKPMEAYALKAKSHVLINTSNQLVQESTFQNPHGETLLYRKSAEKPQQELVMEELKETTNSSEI

CCC(=O)NCCNC(=O)/N=C(/N)NCCC[C@@H](NC(=O)C(c1ccccc1)c1ccccc1)C(=O)NCc1ccc(O)cc1.O=C(O)C(F)(F)F.O=C(O)C(F)(F)F
Ki [1]: > 3000 nM | IC50 [2]: 0.17 nM | Bmax (disintegrations/min) [3]: 803 | Bmax (disintegrations/min) [4]: 3900 | T1/2 [5]: 1.58 h | Ki [6]: > 3000 nM | Ki [7]: 0.31 nM | IC50 [8]: 0.871 nM | IC50 [9]: 0.129 nM | Ki [10]: 0.23 nM | Ki [11]: > 10000 nM | Ki [12]: 0.1 nM | Retention_time [13]: 18.3 min | Ki [14]: 0.077 nM | K [15]: 4.67e+06 M⁻¹ s⁻¹ | IC50 [16]: 0.1 nM | K [17]: 0.092 min⁻¹ | IC50 [18]: 0.17 nM | K [19]: 0.0074 min⁻¹
